In ChEMBL document CHEMBL1177669, “Synthesis and biological study of 3-(phenylsulfonyl)thieno[2,3-e][1,2,3]triazolo[1,5-a]pyrimidines as potent and selective serotonin 5-HT6 receptor antagonists” (Bioorg Med Chem, 2010):

Target: 5-hydroxytryptamine receptor 6 (Homo sapiens, UniProt P50406)
Test: Antagonist activity at human recombinant 5HT6 receptor expressed in HEK293 cells assessed as inhibition of serotonin-induced cAMP production
Format: functional, cell-based
How it was run: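 HEK293 cells stably expressing recombinant human 5-HT6R, stimulated with serotonin. cAMP from adenylyl cyclase measured by LANCE. Compounds screened at 5 and 10 μM. IC50 determined for compounds giving more than 50% inhibition of cAMP synthesis at 5 μM.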

5-hydroxytryptamine receptor 6, sequence (P50406 whole entry): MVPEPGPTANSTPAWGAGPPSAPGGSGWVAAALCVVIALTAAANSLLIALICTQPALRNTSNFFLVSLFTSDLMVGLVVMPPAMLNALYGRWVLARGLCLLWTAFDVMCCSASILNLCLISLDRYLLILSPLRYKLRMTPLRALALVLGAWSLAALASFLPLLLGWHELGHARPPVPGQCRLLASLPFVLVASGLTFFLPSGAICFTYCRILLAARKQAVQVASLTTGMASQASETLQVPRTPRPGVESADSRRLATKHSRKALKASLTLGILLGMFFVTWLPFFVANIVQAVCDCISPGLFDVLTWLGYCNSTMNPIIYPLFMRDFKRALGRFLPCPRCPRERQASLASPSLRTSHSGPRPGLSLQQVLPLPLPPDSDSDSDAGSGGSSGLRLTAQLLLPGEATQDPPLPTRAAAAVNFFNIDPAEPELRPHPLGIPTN

SMILES | IC50 [nM]
COCCNc1nc2c(S(=O)(=O)c3cc(C)ccc3C)nnn2c2ccsc12 | 860
CCc1ccc(S(=O)(=O)c2nnn3c2nc(Nc2cccc(C)c2)c2sccc23)cc1 | 1750
Cc1ccc(C)c(Nc2nc3c(S(=O)(=O)c4ccc(Br)cc4)nnn3c3ccsc23)c1 | 2010
O=S(=O)(c1ccccc1)c1nnn2c1nc(NC1CCCCCC1)c1sccc12 | 170
O=S(=O)(c1ccccc1)c1nnn2c1nc(Nc1ccc(F)cc1)c1sccc12 | 600
CCN(CC)c1nc2c(S(=O)(=O)c3cccc(Cl)c3)nnn2c2ccsc12 | 1220
COCCCNc1nc2c(S(=O)(=O)c3cc(C)ccc3C)nnn2c2ccsc12 | 1290
COCCCNc1nc2c(S(=O)(=O)c3ccc(Cl)cc3)nnn2c2ccsc12 | > 5000
Cc1ccc(C)c(S(=O)(=O)c2nnn3c2nc(N2CCOCC2)c2sccc23)c1 | 1930
CCc1ccc(S(=O)(=O)c2nnn3c2nc(N(CC)CC)c2sccc23)cc1 | 1900
CCN(Cc1ccccc1)c1nc2c(S(=O)(=O)c3cccc(Cl)c3)nnn2c2ccsc12 | 540
Cc1ccc(C)c(S(=O)(=O)c2nnn3c2nc(NC(C)c2ccccc2)c2sccc23)c1 (centres undefined) | 170
Cc1ccc(C)c(S(=O)(=O)c2nnn3c2nc(NCc2cccs2)c2sccc23)c1 | 710
Cc1ccc(S(=O)(=O)c2nnn3c2nc(NCCC(C)C)c2sccc23)cc1 | 580
COCCNc1nc2c(S(=O)(=O)c3ccc(Cl)cc3)nnn2c2ccsc12 | 2170
Cc1ccc(S(=O)(=O)c2nnn3c2nc(NCc2ccccc2)c2sccc23)cc1 | 260
O=S(=O)(c1ccc(Cl)cc1)c1nnn2c1nc(NCC1CCCO1)c1sccc12 (centres undefined) | 480
COc1cccc(CNc2nc3c(S(=O)(=O)c4ccc(C)cc4)nnn3c3ccsc23)c1 | 2210
NC(=O)C1CCN(c2nc3c(S(=O)(=O)c4ccccc4)nnn3c3ccsc23)CC1 | 1990
Nc1nc2c(S(=O)(=O)c3ccc(Br)cc3)nnn2c2ccsc12 | 610
Cc1ccc(S(=O)(=O)c2nnn3c2nc(NCc2ccc(F)cc2)c2sccc23)cc1C | 520
CC1CCN(c2nc3c(S(=O)(=O)c4cccc(Cl)c4)nnn3c3ccsc23)CC1 | 1120
CC(C)CCNc1nc2c(S(=O)(=O)c3ccc(C(C)C)cc3)nnn2c2ccsc12 | > 5000
Cc1ccc(C)c(S(=O)(=O)c2nnn3c2nc(N(C)Cc2ccccc2)c2sccc23)c1 | 1480
COc1cccc(Nc2nc3c(S(=O)(=O)c4ccc(C(C)C)cc4)nnn3c3ccsc23)c1 | 900

SMILES | IC50 [nM]
CC(Nc1nc2c(S(=O)(=O)c3cccc(Cl)c3)nnn2c2ccsc12)c1ccccc1 (centres undefined) | 150
O=S(=O)(c1cccc(Cl)c1)c1nnn2c1nc(NC1CCCC1)c1sccc12 | 170
Cc1ccc(S(=O)(=O)c2nnn3c2nc(NCc2ccc(F)cc2)c2sccc23)cc1 | 740
Cc1ccc(C)c(Nc2nc3c(S(=O)(=O)c4cccc(Cl)c4)nnn3c3ccsc23)c1 | 740
Cc1ccc(C)c(S(=O)(=O)c2nnn3c2nc(N2CCC(C)CC2)c2sccc23)c1 | 1990
CC(C)Nc1nc2c(S(=O)(=O)c3ccc(Cl)cc3)nnn2c2ccsc12 | 1200
Cc1ccc(S(=O)(=O)c2nnn3c2nc(NC(C)c2ccccc2)c2sccc23)cc1 (centres undefined) | 180
COCCCNc1nc2c(S(=O)(=O)c3ccccc3)nnn2c2ccsc12 | 260
Cc1ccc(C)c(S(=O)(=O)c2nnn3c2nc(NCCC(C)C)c2sccc23)c1 | 860
Cc1ccc(C)c(S(=O)(=O)c2nnn3c2nc(NC2CCCC2)c2sccc23)c1 | 590
Cc1ccc(C)c(S(=O)(=O)c2nnn3c2nc(NCC2CCCO2)c2sccc23)c1 (centres undefined) | 890
Cc1ccc(S(=O)(=O)c2nnn3c2nc(NCc2ccco2)c2sccc23)cc1 | 500
CN(C)CCN(C)c1nc2c(S(=O)(=O)c3cccc(Cl)c3)nnn2c2ccsc12 | 780
Cc1ccc(C)c(S(=O)(=O)c2nnn3c2nc(NCCc2ccccc2)c2sccc23)c1 | 670
COCCCNc1nc2c(S(=O)(=O)c3ccc(Br)cc3)nnn2c2ccsc12 | > 5000
COCCCNc1nc2c(S(=O)(=O)c3cccc(Cl)c3)nnn2c2ccsc12 | 150
COc1ccccc1CNc1nc2c(S(=O)(=O)c3ccc(C)c(C)c3)nnn2c2ccsc12 | 470
Cc1ccc(S(=O)(=O)c2nnn3c2nc(NCCc2ccccc2)c2sccc23)cc1 | 960
Cc1ccc(S(=O)(=O)c2nnn3c2nc(NC2CCCCC2)c2sccc23)cc1C | 820
Cc1ccc(S(=O)(=O)c2nnn3c2nc(NC(C)C)c2sccc23)cc1C | 750
Cc1ccc(S(=O)(=O)c2nnn3c2nc(Nc2cccc(C)c2)c2sccc23)cc1 | 5220
Cc1ccc(S(=O)(=O)c2nnn3c2nc(NCc2cccs2)c2sccc23)cc1C | 90
Cc1ccc(S(=O)(=O)c2nnn3c2nc(NCc2ccc4c(c2)OCO4)c2sccc23)cc1 | 1250
O=S(=O)(c1cccc(Cl)c1)c1nnn2c1nc(N1CCOCC1)c1sccc12 | 1040
Cc1cccc(Nc2nc3c(S(=O)(=O)c4ccc(C(C)C)cc4)nnn3c3ccsc23)c1C | 1000

SMILES | IC50 [nM]
O=S(=O)(c1cccc(Cl)c1)c1nnn2c1nc(Nc1cccc(C(F)(F)F)c1)c1sccc12 | 1070
Cc1ccc(C)c(S(=O)(=O)c2nnn3c2nc(N2CCCCC2)c2sccc23)c1 | 1520
Cc1ccc(S(=O)(=O)c2nnn3c2nc(NC2CCCC2)c2sccc23)cc1 | 2030
COc1cccc(Nc2nc3c(S(=O)(=O)c4ccc(C)c(C)c4)nnn3c3ccsc23)c1 | 860
COc1ccccc1Nc1nc2c(S(=O)(=O)c3ccc(Cl)cc3)nnn2c2ccsc12 | 1150
CC(C)Nc1nc2c(S(=O)(=O)c3cccc(Cl)c3)nnn2c2ccsc12 | 470
CC(C)c1ccc(S(=O)(=O)c2nnn3c2nc(NCc2ccccc2Cl)c2sccc23)cc1 | 1830
O=S(=O)(c1ccc(Br)cc1)c1nnn2c1nc(NCC1CCCO1)c1sccc12 (centres undefined) | 1620
O=S(=O)(c1ccc(Cl)cc1)c1nnn2c1nc(NCc1ccccc1)c1sccc12 | 270
Cc1ccc(S(=O)(=O)c2nnn3c2nc(N(C)Cc2ccccc2)c2sccc23)cc1C | 1330
Cc1ccc(S(=O)(=O)c2nnn3c2nc(NC(C)Cc2ccccc2)c2sccc23)cc1C (centres undefined) | 680
Cc1ccc(S(=O)(=O)c2nnn3c2nc(NCCC(C)C)c2sccc23)cc1C | 46
CCc1ccc(S(=O)(=O)c2nnn3c2nc(NCCc2ccccc2)c2sccc23)cc1 | 1050
CN(Cc1ccccc1)c1nc2c(S(=O)(=O)c3ccc(Cl)cc3)nnn2c2ccsc12 | 1190
CC(Nc1nc2c(S(=O)(=O)c3ccc(Br)cc3)nnn2c2ccsc12)c1ccccc1 (centres undefined) | 540
O=S(=O)(c1ccccc1)c1nnn2c1nc(Nc1nc3ccccc3s1)c1sccc12 | > 5000
CC(Nc1nc2c(S(=O)(=O)c3ccc(Cl)cc3)nnn2c2ccsc12)c1ccccc1 (centres undefined) | 280
O=S(=O)(c1ccc(Cl)cc1)c1nnn2c1nc(NCc1ccco1)c1sccc12 | 410
COCCNc1nc2c(S(=O)(=O)c3ccccc3)nnn2c2ccsc12 | 190
O=S(=O)(c1ccccc1)c1nnn2c1nc(NCc1ccc(F)cc1)c1sccc12 | 690
COc1ccccc1CNc1nc2c(S(=O)(=O)c3cccc(Cl)c3)nnn2c2ccsc12 | 780
O=S(=O)(c1cccc(Cl)c1)c1nnn2c1nc(NCc1ccco1)c1sccc12 | 190
CC(Cc1ccccc1)Nc1nc2c(S(=O)(=O)c3ccccc3)nnn2c2ccsc12 (centres undefined) | 1080
CCc1cccc(Nc2nc3c(S(=O)(=O)c4ccc(C)cc4)nnn3c3ccsc23)c1 | 1380
COc1ccccc1CNc1nc2c(S(=O)(=O)c3ccc(Cl)cc3)nnn2c2ccsc12 | 1150

SMILES | IC50 [nM]
O=S(=O)(c1ccc(Cl)cc1)c1nnn2c1nc(NCc1cccs1)c1sccc12 | 650
O=S(=O)(c1cccc(Cl)c1)c1nnn2c1nc(NC1CCCCC1)c1sccc12 | 69
O=S(=O)(c1ccccc1)c1nnn2c1nc(NCc1ccc(Cl)cc1)c1sccc12 | 1170
CC1CCCN(c2nc3c(S(=O)(=O)c4cccc(Cl)c4)nnn3c3ccsc23)C1 (centres undefined) | 2000
O=S(=O)(c1cccc(Cl)c1)c1nnn2c1nc(NC1CCCCCC1)c1sccc12 | 140
Cc1ccc(S(=O)(=O)c2nnn3c2nc(NC2CCCCCC2)c2sccc23)cc1C | 350
COCCNc1nc2c(S(=O)(=O)c3ccc(C(C)C)cc3)nnn2c2ccsc12 | > 5000
COCCNc1nc2c(S(=O)(=O)c3cccc(Cl)c3)nnn2c2ccsc12 | 110
COc1ccccc1CNc1nc2c(S(=O)(=O)c3ccccc3)nnn2c2ccsc12 | 290
Cc1ccc(S(=O)(=O)c2nnn3c2nc(Nc2cccc(C)c2C)c2sccc23)cc1 | 590
Cc1ccc(Nc2nc3c(S(=O)(=O)c4ccc(C(C)C)cc4)nnn3c3ccsc23)cc1C | 1110
CCN(Cc1ccccc1)c1nc2c(S(=O)(=O)c3ccc(Cl)cc3)nnn2c2ccsc12 | 570
Cc1ccc(S(=O)(=O)c2nnn3c2nc(NCc2ccco2)c2sccc23)cc1C | 770
CCc1ccc(S(=O)(=O)c2nnn3c2nc(NCCC(C)C)c2sccc23)cc1 | > 5000
Cc1ccc(S(=O)(=O)c2nnn3c2nc(NCc2cccc(Cl)c2)c2sccc23)cc1 | 120
COCCNc1nc2c(S(=O)(=O)c3ccc(C)cc3)nnn2c2ccsc12 | 1490
O=S(=O)(c1cccc(Cl)c1)c1nnn2c1nc(NCc1cccs1)c1sccc12 | 150
Cc1ccc(S(=O)(=O)c2nnn3c2nc(NC2CCCCC2)c2sccc23)cc1 | 730
O=S(=O)(c1cccc(Cl)c1)c1nnn2c1nc(Nc1ccccc1)c1sccc12 | 920
CCCCNc1nc2c(S(=O)(=O)c3cccc(Cl)c3)nnn2c2ccsc12 | 60
Cc1ccc(S(=O)(=O)c2nnn3c2nc(NCC2CCCO2)c2sccc23)cc1 (centres undefined) | 250
O=S(=O)(c1ccccc1)c1nnn2c1nc(Nc1cccc(C(F)(F)F)c1)c1sccc12 | 820
O=S(=O)(c1cccc(Cl)c1)c1nnn2c1nc(NCCc1ccccc1)c1sccc12 | 820
Cc1ccc(S(=O)(=O)c2nnn3c2nc(NCc2ccccc2Cl)c2sccc23)cc1C | 600
